We go through 167 variants from the RNAGym collection of RNA variant scans (doi:10.1126/science.aae0568).

B1: tRNA (parent)
chain: GUUCCGUUGGCGUAAUGGUAACGCGUCUCCCUCCUAAGGAGAAGACUGCGGGUUCGAGUCCCGUACGGAACG

Fewer inactive variants are shown than the library holds.

The variants in the data set derive from B1. Kind of data set: yeast fitness relative to wild type (ratio to wild type); higher = fitter; tRNA-Arg(CCU), competitive growth, 37 C, YPD. The procedure, abridged:
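Variants of the tRNA-Arg(CCU) gene, chemically synthesised with a 3% per-site mutation rate at 69 sites, were placed at the native genomic locus in Saccharomyces cerevisiae. The pooled strains were competed in YPD at 37°C for 24 hours in six parallel replicates. Gene amplicons from the start population and from each end population were read by 100-nucleotide paired-end sequencing. Darwinian fitness relative to wild type came from changes in genotype frequencies; genotypes needed ≥ 100 starting reads, and estimates < 0.5 were set to 0.5.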
Regarding C27U C66U, the yeast fitness was determined as 0.955. Next, U19C C33A C34G: not above 0.5.

Consider G23A U47A U64A, for which the yeast fitness is not above 0.5. C5G C29G C66A: the yeast fitness was not above 0.5. Next, C31A A37U G67C: 0.575. Next, C49U G52A: 0.748; G44A: 0.982; C5U C33U C34U G58C G63A: not above 0.5. Next, C4A C30G G41C G68A: not above 0.5.

C31G C55U: the yeast fitness was found to be 0.683. Next, C5U C22U C27U A42G C55A C60A: not above 0.5; A45G C49A C62A: not above 0.5; A14G G25A G44C: 0.782.

For the variant C22U C30U A37G C66U, the yeast fitness is not above 0.5. For the variant A21G G39C A69C, the yeast fitness worked out at 0.536. The result for A15C A42G reads 0.76; that for A37C A40C U53C, 0.526. In the case of C46U C49U U53C, the yeast fitness was determined as 0.703. Take U7C C11U U19G C29U U32C C34G G52C A70G: the yeast fitness is not above 0.5. The result for C11A C22G A45C G50A reads 0.741; that for A21C C22G, 0.564. Take A20C C33A A70G: the yeast fitness was 0.592. On to C11G C60G, for which the yeast fitness turned out to be 0.713. Next, C34U A40C: 0.613; U2A C29G C34A C60G: not above 0.5; U8A U26G: 0.666. The result for U8A C24A reads 0.624. On to C24A A43U U59A C61U, for which the yeast fitness is not above 0.5.

Regarding G41A C49U A70U, the yeast fitness amounted to 0.708. The result for C11G C27G G67A reads not above 0.5; that for G23C C27A A57U, not above 0.5; that for C4G A14C C24U C49U, not above 0.5.

On to A20C A36G G48A G50C, for which the yeast fitness is not above 0.5. For C34U A40C A43G, the yeast fitness was 0.513. The result for U32G A45G A69U reads 0.553; that for C4U A21G U28G C60A, not above 0.5. Next, U3C G6A C29G G58A: not above 0.5; C24U U47C G63A: 0.829. Next, C22G G25A: 0.993; U2A C31G: 0.864; G10C C24A G51A A65G A70C: 0.55. For A57C A69C, the yeast fitness amounted to 0.608.

For the variant C5G U7G A14C U19A G58C, the yeast fitness stood at 0.584.

Consider C22G C24G C29U C33U A37C G52A, for which the yeast fitness amounted to 0.625. In the case of U35G G67A, the yeast fitness was determined as 0.616.

Turning to A21C U28G C33U C34U A43U G50A A69C, the yeast fitness was not above 0.5. Next, A20U C62U U64G: 0.603. As for C49G U59A G63A, the yeast fitness was 0.564. Take U13A U19A C24G C27U C33G G52C: the yeast fitness was not above 0.5. With C5G C24G C34G C46U C61A A70U, the yeast fitness is not above 0.5. The result for U7A U8A G10C C27G C34G A42G C55U reads not above 0.5. Turning to A36U U64A, the yeast fitness turned out to be 0.535.

With U26A G63A G68C A69G, the yeast fitness is not above 0.5. In the case of C4G C5U C31G G41A A43C G51C, the yeast fitness amounted to 0.606. Next, C22A A43U C60A A65G: 0.683; C4G A15C A57U C61G: not above 0.5; U19A U26A C29A C46G U54A: 0.603. Next, U2C G10C C24A C31U A36C A43C C55A: 0.546. The result for A20U C34A C55G C66A reads 0.561; that for A20C U59C, 0.749; that for C5G G9C G58C, not above 0.5. For the variant G9A C24A A36C A37G C49A, the yeast fitness was not above 0.5. Next, U19C C31U C34U A57C: not above 0.5. Turning to U26C U54C, the yeast fitness is 0.887.

Take G10A G12A U16A G18A A45U: the yeast fitness was not above 0.5. With C31U G58A A65C, the yeast fitness was 0.65.

C5G A14C C29A C31G U54A A70U: the yeast fitness turned out to be 0.545.

Consider U3G C11G, for which the yeast fitness was found to be 0.556. Consider A36U A70U, for which the yeast fitness was found to be 0.747. A15U G39C A42C A65C: the yeast fitness is not above 0.5.

For A45G G58A C60U, the yeast fitness was 0.584. The result for C11U G38C reads 0.715; that for G17C C31A, 0.551. Next, U2C U35G A40C: 0.587. The result for A15C C30A G63A reads not above 0.5. In the case of U2C A14G C29A C33G C66A, the yeast fitness is not above 0.5. For A21G G25C C61G G68U, the yeast fitness was not above 0.5. As for G39C A70U, the yeast fitness was found to be 0.873. The result for G23C A37G A42U G48C C49U reads not above 0.5; that for G41A A42C A65C, 0.565.

As for G23A U26A U28A C29G, the yeast fitness was not above 0.5. As for U2A G56A, the yeast fitness came to 0.898. The result for C4U C61U reads 0.977; that for A21U C31G A42G U53A G68A, not above 0.5; that for C5G C22U U28G, not above 0.5. On to A37C A45U C61U, for which the yeast fitness came out at 0.545.

For the variant A20C C31G, the yeast fitness is 0.744.

Regarding U8G C29A A37U C49A, the yeast fitness was not above 0.5. The result for C4G G18A A45C reads not above 0.5; that for C4U G12C C60G A70C, not above 0.5. Take C27A C34G A42G G50A: the yeast fitness was not above 0.5. On to A21C C31A, for which the yeast fitness was 0.725. Next, G25C C31U A65U: 0.726; C27U G44A G52A A57C: 0.538; C5A G17C C27G: 0.57. Next, U2G G6A: 0.634; C4U U8C A37U A45U C49U: not above 0.5. In the case of U2A G17A A45G, the yeast fitness was 0.587. On to C31U C55U C61A G67A, for which the yeast fitness is not above 0.5. Take A15G A70C: the yeast fitness was 1.04. The result for G9C C31A reads 0.685; that for U13G U16C A42U G44A C49A, not above 0.5; that for C31A A42G A43U G56C, not above 0.5.

As to A20C C30A C55G, the yeast fitness stood at 0.557.

U7C G18A C30U C34A: the yeast fitness was not above 0.5. As to C4A C11U C30U G39C C55G, the yeast fitness was not above 0.5. G38C G41A C55U G67C: the yeast fitness was not above 0.5. The result for U8C C24U A45U reads 0.608; that for G12A C33U A36C G51C A57U, not above 0.5; that for U13A C27A A36G A42C, not above 0.5. Next, C31G G41A G52C C60U C62G: 0.53; G12A A36U: 0.612; C24U C29G A43C C55G G68A: not above 0.5. Next, C4G U13A U53A A65G: not above 0.5; A15G C55G G56U G68C: not above 0.5; C34U A40G A69U: 0.574. With C11G C29G C33U C46A C49G G68C, the yeast fitness is not above 0.5. On to U7A A14C C30A A36G C62U G63A A70U, for which the yeast fitness is not above 0.5. The result for G9A U26A A43U A65U reads 0.562. In the case of U2A C11G C31U A36G, the yeast fitness amounted to 0.646.

G17A C29U: the yeast fitness is 0.832.

In the case of C4G G41A A45U G56C, the yeast fitness is not above 0.5.

Consider U2C C24U G44C, for which the yeast fitness was not above 0.5.

Take C24G U28G C33U A42U G50A A70U: the yeast fitness is not above 0.5. Regarding C30G C46G C60U A69G, the yeast fitness was not above 0.5. Next, U28G C46G C61U: not above 0.5; G10A U13C C31G A57C: 0.587. As for U47G, the yeast fitness worked out at 0.633. With A43U C55A, the yeast fitness was 0.613. Regarding U47C U64C, the yeast fitness is 0.926. The result for U13A A40G reads 0.733; that for G12C C34U G44A G51C, not above 0.5. The result for U13A C31U C49U C66A G67A reads not above 0.5; that for U19A U26C C30A G67U, not above 0.5. Regarding C5G A20U G68C, the yeast fitness was not above 0.5. A15G U35A A57G: the yeast fitness was not above 0.5.

For the variant A21C C27G, the yeast fitness is 0.537.

Regarding C24U G50C, the yeast fitness was 0.774.

Regarding G6C C60A, the yeast fitness is 0.583. Next, G9A G17C C29G: 0.567. The result for U13C U19C U26C C31A C61G reads not above 0.5; that for C11A G50C, not above 0.5; that for G23A U47C C49U, not above 0.5.

For the variant A15G G18A C49A, the yeast fitness was not above 0.5.

On to A15U U32G G44A G50A U54A, for which the yeast fitness is not above 0.5. Regarding G9C A20G U35C A36G G58A G67A, the yeast fitness was not above 0.5. For the variant C5U G17A C60G G67A, the yeast fitness is not above 0.5. Next, A14C U64C: 0.935; U28A C31A A36C A45G G48C: 0.619; A21U G25A G56U: not above 0.5.

As for C4G A15G A43G A57C A65U, the yeast fitness was not above 0.5. As to A57U C62A U64A, the yeast fitness was not above 0.5. The result for C4U A14U A69U reads 0.651; that for U19G A40G C55G A65C, not above 0.5.

Regarding G9A A20U C66U, the yeast fitness amounted to 0.529. The result for C4U A36C G63A reads 0.536. Take C5G A14C G25A U32C G41C G50A C61G: the yeast fitness is not above 0.5. Next, A20U U32A G67C: 0.543; C4G C5U C49A G56A G63C: not above 0.5; A42U C55U: 0.709. On to G10C U32C C66G, for which the yeast fitness was not above 0.5. The result for A20U U28A C31U C55G A57C reads not above 0.5; that for G18A C55U, 0.554. For the variant U8C C34G G58C C62U, the yeast fitness is not above 0.5. As for G12A U26A C31U G48A, the yeast fitness worked out at 0.711. Consider U16A C24U C34A A65G G67A, for which the yeast fitness was not above 0.5. Next, A21U A43G G44C: not above 0.5.
